Assay results from ChEMBL document CHEMBL1129325, “Ureido-based peptidomimetic inhibitor of herpes simplex virus ribonucleotide reductase: an investigation of inhibitor bioactive conformation” (J Med Chem, 1996).
Numbered stars: 1 amine (or outer) side, 2 acyl side, 3 side chain; on linkers, the order of the positions; unused ones are H or OH. Square brackets hold non-standard residues; d marks the D form. Peptide text beside a SMILES is read from it. * marks the point of attachment. Hydrocinnamoyl = O=C(CCc1ccccc1)*; Butanoyl(2-Et) = CCC(CC)C(=O)*; Tle = CC(C)(C)[C@H](N)C(=O)O; Pip = O=C(O)[C@@H]1CCCCN1; NH(3-pentyl) = CCC(CC)N*; Pyrrolidide = C1CCN(*)C1; CO = O=C([*:1])[*:2]; X2 = CCC(CC)CC(=O)*; X3 = CCC(CC)OC(=O)*; X1 = CCCC(CCC)N*; NHiPr = CC(C)N*

Target: T1, Ribonucleoside-diphosphate reductase large subunit (Herpes simplex virus (type 1 / strain 17), UniProt P08543)
T1 sequence (P08543 whole entry): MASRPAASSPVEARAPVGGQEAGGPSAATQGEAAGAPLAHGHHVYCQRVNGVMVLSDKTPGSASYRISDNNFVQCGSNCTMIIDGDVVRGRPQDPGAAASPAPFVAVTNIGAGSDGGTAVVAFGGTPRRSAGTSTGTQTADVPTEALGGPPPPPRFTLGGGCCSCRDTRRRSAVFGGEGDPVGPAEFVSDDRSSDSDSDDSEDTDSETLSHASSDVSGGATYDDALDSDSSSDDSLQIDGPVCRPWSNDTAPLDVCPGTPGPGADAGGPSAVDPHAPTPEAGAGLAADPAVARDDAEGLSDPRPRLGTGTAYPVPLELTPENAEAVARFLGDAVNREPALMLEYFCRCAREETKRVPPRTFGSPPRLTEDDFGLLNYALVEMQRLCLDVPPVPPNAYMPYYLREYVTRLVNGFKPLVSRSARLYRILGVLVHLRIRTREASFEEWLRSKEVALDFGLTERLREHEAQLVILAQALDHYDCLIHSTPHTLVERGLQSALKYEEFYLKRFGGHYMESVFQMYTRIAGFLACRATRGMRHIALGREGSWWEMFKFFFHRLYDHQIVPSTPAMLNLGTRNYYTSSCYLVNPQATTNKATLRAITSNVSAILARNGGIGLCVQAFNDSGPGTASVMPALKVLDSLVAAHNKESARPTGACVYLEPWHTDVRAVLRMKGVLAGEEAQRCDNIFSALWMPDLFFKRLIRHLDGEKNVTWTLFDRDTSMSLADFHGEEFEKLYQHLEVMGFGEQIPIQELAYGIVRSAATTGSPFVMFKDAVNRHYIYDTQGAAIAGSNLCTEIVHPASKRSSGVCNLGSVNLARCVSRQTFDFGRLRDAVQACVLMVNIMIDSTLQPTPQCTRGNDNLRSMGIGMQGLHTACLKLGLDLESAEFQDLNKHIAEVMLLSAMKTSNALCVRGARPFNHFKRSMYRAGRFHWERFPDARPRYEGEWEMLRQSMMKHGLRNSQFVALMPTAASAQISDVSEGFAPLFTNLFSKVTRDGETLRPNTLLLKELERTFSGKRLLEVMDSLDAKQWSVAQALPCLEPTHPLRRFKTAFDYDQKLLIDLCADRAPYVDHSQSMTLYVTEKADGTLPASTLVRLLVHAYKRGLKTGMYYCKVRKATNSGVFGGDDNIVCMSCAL
Assay: Inhibitory activity against Herpes simplex virus (HSV) ribonucleotide reductase (RR)
Procedure, shortened: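 Radioligand binding assay for HSV ribonucleotide reductase subunit association, run per a previously published protocol. IC50 taken as the mean of at least four separate determinations, with standard deviation reported.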

SMILES	IC50 [nM]
CCC(CC)NC(=O)N[C@H](C(=O)N1CCC(C(=O)N2CCCC2)[C@H]1C(=O)N[C@@H](CC(=O)O)C(=O)N[C@@H](CC(C)C)C(=O)O)C(C)(C)C (stereo partly drawn)	108
CCC(CC)NC(=O)NC1CCCN([C@@H](CC(=O)N2CCCC2)C(=O)N[C@@H](CC(=O)O)C(=O)N[C@@H](CC(C)C)C(=O)O)C1=O (stereo partly drawn)	240
CCC(CC)NC(=O)N[C@H](C(=O)N1CCCC(C(=O)NC)C1C(=O)N[C@@H](CC(=O)O)C(=O)N[C@@H](CC(C)C)C(=O)O)C(C)(C)C (stereo partly drawn)	10
CCC(CC)NC(=O)NC1CCN([C@@H](CC(=O)N2CCCC2)C(=O)N[C@@H](CC(=O)O)C(=O)N[C@@H](CC(C)C)C(=O)O)C1=O (stereo partly drawn)	800
CCC(CC)NC(=O)C[C@H](C(=O)N[C@@H](CC(=O)N1CCCC1)C(=O)N[C@@H](CC(=O)O)C(=O)N[C@@H](CC(C)C)C(=O)O)C(C)(C)C	5
CC(=O)N[C@H](C(=O)N[C@H](C(=O)N[C@@H](CC(=O)N1CCCC1)C(=O)N[C@@H](CC(=O)O)C(=O)N[C@@H](CC(C)C)C(=O)O)C(C)C)C(C)C (Ac-VVD(Pyrrolidide)DL-OH)	880
CC(C)C[C@H](NC(=O)[C@H](CC(=O)O)NC(=O)[C@H](CC(=O)N1CCCC1)NC(=O)[C@@H](NC(=O)[C@@H](NC(=O)CCc1ccccc1)C(C)C)C(C)C)C(=O)O (Hydrocinnamoyl-VVD(Pyrrolidide)DL-OH)	24
CCC(CC)CC(=O)N[C@H](C(=O)N[C@@H](CC(=O)N1CCCC1)C(=O)N[C@@H](CC(=O)O)C(=O)N[C@@H](CC(C)C)C(=O)O)C(C)(C)C (X2-[Tle]D(Pyrrolidide)DL-OH)	140
CCC(CC)OC(=O)N[C@H](C(=O)N[C@@H](CC(=O)N1CCCC1)C(=O)N[C@@H](CC(=O)O)C(=O)N[C@@H](CC(C)C)C(=O)O)C(C)(C)C (X3-[Tle]D(Pyrrolidide)DL-OH)	635
CCC(CC)NC(=O)N[C@H](C(=O)N1CCCC(C(=O)N2CCCC2)C1C(=O)N[C@@H](CC(=O)O)C(=O)N[C@@H](CC(C)C)C(=O)O)C(C)(C)C (stereo in doubt; 16)	32
CCC(CC)NC(=O)N[C@H](C(=O)N1CCCC(C(=O)N2CCCC2)C1C(=O)N[C@@H](CC(=O)O)C(=O)N[C@@H](CC(C)C)C(=O)O)C(C)(C)C (stereo in doubt; 17)	3000
CCC(CC)C(=O)N[C@H](C(=O)N[C@@H](CC(=O)N1CCCC1)C(=O)N[C@@H](CC(=O)O)C(=O)N[C@@H](CC(C)C)C(=O)O)C(C)C ({Butanoyl(2-Et)}-VD(Pyrrolidide)DL-OH)	860
CCC(CC)NC(=O)N[C@@H](C)C(=O)N[C@@H](CC(=O)N1CCCC1)C(=O)N[C@@H](CC(=O)O)C(=O)N[C@@H](CC(C)C)C(=O)O ({NH(3-pentyl)-CO}-AD(Pyrrolidide)DL-OH)	41000
CCC(CC)NC(=O)NCC(=O)N[C@@H](CC(=O)N1CCCC1)C(=O)N[C@@H](CC(=O)O)C(=O)N[C@@H](CC(C)C)C(=O)O ({NH(3-pentyl)-CO}-GD(Pyrrolidide)DL-OH)	670
CCC(CC)NC(=O)N[C@H](C(=O)N[C@@H](CC(=O)N1CCCC1)C(=O)N[C@@H](CC(=O)O)C(=O)N[C@@H](CC(C)C)C(=O)O)C(C)C ({NH(3-pentyl)-CO}-VD(Pyrrolidide)DL-OH)	15
CCC(CC)NC(=O)N[C@H](C(=O)N[C@@H](C)C(=O)N[C@@H](CC(=O)O)C(=O)N[C@@H](CC(C)C)C(=O)O)C(C)(C)C ({NH(3-pentyl)-CO}-[Tle]ADL-OH)	110000
CCC(CC)NC(=O)N[C@H](C(=O)N[C@@H](CC(=O)NC)C(=O)N[C@@H](CC(=O)O)C(=O)N[C@@H](CC(C)C)C(=O)O)C(C)(C)C ({NH(3-pentyl)-CO}-[Tle]D(NHMe)DL-OH)	35
CCC(CC)NC(=O)N[C@H](C(=O)N[C@@H](CC(=O)N1CCCC1)C(=O)N[C@@H](CC(=O)O)C(=O)N[C@@H](CC(C)C)C(=O)O)C(C)(C)C ({NH(3-pentyl)-CO}-[Tle]D(Pyrrolidide)DL-OH)	3
CCC(CC)NC(=O)N[C@H](C(=O)N1CCC[C@H]1C(=O)N[C@@H](CC(=O)O)C(=O)N[C@@H](CC(C)C)C(=O)O)C(C)(C)C ({NH(3-pentyl)-CO}-[Tle]PDL-OH)	100000
CCC(CC)NC(=O)N[C@H](C(=O)N1CCCC[C@H]1C(=O)N[C@@H](CC(=O)O)C(=O)N[C@@H](CC(C)C)C(=O)O)C(C)(C)C ({NH(3-pentyl)-CO}-[Tle][Pip]DL-OH)	750000
CNC(=O)N[C@H](C(=O)N[C@@H](CC(=O)N1CCCC1)C(=O)N[C@@H](CC(=O)O)C(=O)N[C@@H](CC(C)C)C(=O)O)C(C)C ({NHMe-CO}-VD(Pyrrolidide)DL-OH)	42000
CC(C)C[C@H](NC(=O)[C@H](CC(=O)O)NC(=O)[C@H](CC(=O)N1CCCC1)NC(=O)[C@@H](NC(=O)NC(C)C)C(C)C)C(=O)O ({NHiPr-CO}-VD(Pyrrolidide)DL-OH)	435
CCCC(CCC)NC(=O)N[C@H](C(=O)N[C@@H](CC(=O)N1CCCC1)C(=O)N[C@@H](CC(=O)O)C(=O)N[C@@H](CC(C)C)C(=O)O)C(C)C ({X1-CO}-VD(Pyrrolidide)DL-OH)	7
